The text below walks through data of publication PMC3832383 (Drug Design, Development and Therapy, 2013).

Converted amounts (≈) assume the structure as drawn.

For one experiment, the system named is P. falciparum strain NF54. Briefly: [3H]hypoxanthine incorporation assay, unsynchronized parasites. It is filed as cell-based. The conditions noted are these: Plasmodium falciparum, NF54, 72 h. The procedure, abridged: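 Two ways of diluting the 10 mg/mL stock were compared. In one, the stock went straight into hypoxanthine-free medium. In the other, it was diluted 1/50 in co-solvent, then 1/100 and 1/2 in hypoxanthine-free medium.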
Compound `OC(c1cc(C(F)(F)F)nc2c(C(F)(F)F)cccc12)C1CCCCN1` (stereo not drawn) [mefloquine] yielded an IC50 of 4.1 ng/mL (≈ 0.0108 µM).

`CCc1nc(N)nc(N)c1-c1ccc(Cl)cc1` [pyrimethamine] came in with a 50% inhibitory concentration (IC50) of 3 ng/mL (≈ 0.0121 µM).

`CCN(CC)Cc1cc(Nc2ccnc3cc(Cl)ccc23)ccc1O` [amodiaquine] gave an IC50 of 1.5 ng/mL (≈ 0.00422 µM).

Compound `C[C@@H]1CC[C@H]2[C@@H](C)C(=O)O[C@@H]3O[C@@]4(C)CC[C@@H]1[C@]32OO4` [artemisinin] registered an IC50 of 3 ng/mL (≈ 0.0106 µM).

As for `COc1ccc2nc3cc(Cl)ccc3c(Nc3cc(CN4CCCC4)c(O)c(CN4CCCC4)c3)c2n1` [pyronaridine], the IC50 is 2.6 ng/mL (≈ 0.00502 µM).

`Clc1ccc2c(N3CCN(CCCN4CCN(c5ccnc6cc(Cl)ccc56)CC4)CC3)ccnc2c1` [piperaquine] showed an IC50 of 7.8 ng/mL (≈ 0.0146 µM).

For the next experiment, the system named is Plasmodium falciparum strain NF54 (rings, trophozoites, schizonts). Briefly: In vitro assessment of stage-specific activity, synchronous cultures. It is filed as cell-based. The settings on record: control drug; data not shown. The procedure, abridged: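 P. falciparum NF54 synchronized by two 5% D-sorbitol treatments, with intervals set to give rings (>80%, ≤6 h old), trophozoites (≥80%, ≤20 h) or early schizonts (≤36 h). Stages were exposed 6 or 24 h to two-fold dilutions (final 250–7.81 ng/mL) in hypoxanthine-free medium, co-solvent <0.5%, then washed and assessed by [3H]hypoxanthine incorporation. Values are mean ± SD of 3–4 independent experiments.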
Consider `CCc1nc(N)nc(N)c1-c1ccc(Cl)cc1` [pyrimethamine], for which the “effect against ring and trophozoite stages” value was “ineffective”.

A further experiment has as its system P. falciparum strain NF54.
Assay: not given
The settings on record: unsynchronized NF54; cited from earlier work.
Consider `[H]/N=C(\N/C(=N/[H])Nc1ccc(Cl)cc1)NC(C)C` [proguanil], for which the half-maximal inhibitory concentration (IC50) is given as 440 ng/mL (≈ 1.73 µM).

On to `O=C1C(O)=C([C@H]2CC[C@H](c3ccc(Cl)cc3)CC2)C(=O)c2ccccc21` [atovaquone], for which the IC50 is recorded as 0.38 ng/mL (≈ 0.00104 µM).

What is called IC50 is the point on the concentration scale where inhibition reaches its midpoint.
